Results as given in ChEMBL document CHEMBL4196006, “Aryl thiosemicarbazones for the treatment of trypanosomatidic infections” (Eur J Med Chem, 2018).
The source made the active and inactive calls. The rule behind the calls is not given here.

Experiments:
Trypanosoma cruzi = experiment: Antitrypanosomal activity against Trypanosoma cruzi amastigote form infected in human U2OS cells assessed as parasite growth inhibition at 50 uM after 72 hrs relative to control; assay type: functional; settings: for inhibition of growth at 50 µM: read-out: GI
Procedure, shortened: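 U2OS monolayers grown for 24 h, then infected with tissue-derived trypomastigotes of T. cruzi Y strain. Compounds were added 24 h after infection at 50 μM (single-point) or in dose-response, with 72 h exposure. Plates were fixed, stained and analysed by high-content imaging; activity was normalized to infected and non-infected controls. Means of at least two experiments; benznidazole as reference.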

Trypanosoma brucei [1] = experiment: Antitrypanosomal activity against Trypanosoma brucei Lister 427 bloodstream form at 10 uM after 72 hrs by resazurin dye-based assay relative to control; assay type: functional
Trypanosoma brucei [2] = experiment: Antitrypanosomal activity against Trypanosoma brucei Lister 427 bloodstream form assessed as parasite growth inhibition at 50 uM after 72 hrs by SYBR Green assay relative to control; assay type: functional; settings: for inhibition of growth at 50 µM: Lister 427, 72 h, read-out: GI
[3] = Cytotoxicity against human A549 cells assessed as growth inhibition at 10 uM after 48 hrs by CellTiter-Glo assay relative to control; values are per cent of control; settings: A549 cells
[4] = molecular target: T1, Pteridine reductase 1 (Leishmania major) (UniProt Q01782); experiment: Inhibition of Leishmania major PTR1 at 50 uM using H2B as substrate in presence of NADPH by photometric analysis relative to control
T1 sequence (whole entry): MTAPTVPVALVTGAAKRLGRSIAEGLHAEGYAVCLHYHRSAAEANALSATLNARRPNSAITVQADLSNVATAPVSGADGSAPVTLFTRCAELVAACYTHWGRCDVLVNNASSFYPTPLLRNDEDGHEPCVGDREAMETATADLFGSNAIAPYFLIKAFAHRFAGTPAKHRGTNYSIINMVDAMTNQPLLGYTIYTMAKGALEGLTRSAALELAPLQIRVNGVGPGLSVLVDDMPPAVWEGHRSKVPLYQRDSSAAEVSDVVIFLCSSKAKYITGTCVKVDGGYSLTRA

Leishmania infantum = experiment: Antileishmanial activity against Leishmania infantum amastigote form assessed as parasite growth inhibition at 50 uM after 72 hrs by steady-Glo reagent based assay relative to control; assay type: functional; settings: for inhibition of growth at 50 µM: read-out: GI
Procedure, shortened: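 Intramacrophage L. infantum amastigotes in THP-1-derived macrophages, tested at 50 μM or in dose-response. Plates held 72 h at 37 °C, 5% CO2. Medium was replaced by PBS, macrophages lysed, and parasites read by Steady-Glo luminescence. High-content imaging gave host cell number, infection ratio (infected/total cells) and parasites per infected cell. Values are means of at least two independent experiments.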

CYP3A4 = CYP3A4 (Homo sapiens, UniProt P08684); experiment: Inhibition of human microsomal CYP3A4 expressed in baculovirus infected BTI-TN-5B1-4 cells at 10 uM incubated for 30 mins by luciferase assay relative to control; assay type: ADME
Procedure, shortened: (§1)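 CYP1A2, 2C9, 2C19, 2D6 and 3A4 in microsomes from baculovirus-infected insect cells, each with a P450-Glo luminogenic substrate. Inhibition read as loss of light; single-point at 10 μM, triplicate.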

[5] = Cytotoxicity against human WI38 cells assessed as growth inhibition at 10 uM after 48 hrs by CellTiter-Glo assay relative to control; values are per cent of control; settings: WI38 cells
[6] = Cytotoxicity against human U2OS cells assessed as viable cells at 50 uM after 72 hrs by MTT assay relative to control; assay type: cell-based; settings: read-out: Activity
Trypanosoma brucei [7] = experiment: Potentiation of methotrexate-induced antitrypanosomal activity against Trypanosoma brucei Lister 427 bloodstream form at 10 uM after 72 hrs by resazurin dye-based assay; assay type: functional
hERG (KCNH2) = hERG (KCNH2) (Homo sapiens, UniProt Q12809); experiment: Inhibition of human ERG at 10 uM incubated for 2 hrs by fluorescence polarisation assay relative to control
[8] = Cytotoxicity against human 786-O cells assessed as inhibition of mitochondrial viability at 10 uM after 6 hrs by CMXRos staining based assay relative to control; assay type: cell-based, 786-0; settings: read-out: INH
Procedure, shortened: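 Mitochondrial toxicity monitored by MitoTracker Red CMXRos uptake and high-content imaging; compound at 10 μM, triplicate.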

CYP2D6 = CYP2D6 (Homo sapiens, UniProt P10635); experiment: Inhibition of human microsomal CYP2D6 expressed in baculovirus infected BTI-TN-5B1-4 cells at 10 uM incubated for 30 mins by luciferase assay relative to control; assay type: ADME; procedure, shortened: as §1
Aurora kinase B = Aurora kinase B (Homo sapiens, UniProt Q96GD4); experiment: Inhibition of recombinant full-length human aurora B kinase expressed in baculovirus system at 10 uM using MBP as substrate incubated for 45 mins by ADP-glo kinase assay; settings: probe MBP
Procedure, shortened: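 Aurora B activity measured as ADP formation via coupled luciferase ADP-Glo luminescence; single-point at 10 μM, triplicate.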

[9] = Cytotoxicity against human THP1 cells assessed as viable cells at 100 uM after 72 hrs by MTT assay relative to control; assay type: cell-based, THP-1; settings: read-out: Activity
Procedure, shortened: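 THP-1-derived macrophages exposed to compounds for 72 h, tested at 100 μM or in dose-response; viability read by MTT colorimetric assay.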

Trypanosoma brucei [10] = experiment: Potentiation of methotrexate-induced antitrypanosomal activity against Trypanosoma brucei Lister 427 bloodstream form at 10 uM after 72 hrs by resazurin dye-based assay relative to control; assay type: functional
CYP2C19 = CYP2C19 (Homo sapiens, UniProt P33261); experiment: Inhibition of human microsomal CYP2C19 expressed in baculovirus infected BTI-TN-5B1-4 cells at 10 uM incubated for 30 mins by luciferase assay relative to control; assay type: ADME; procedure, shortened: as §1
CYP2C9 = CYP2C9 (Homo sapiens, UniProt P11712); experiment: Inhibition of human microsomal CYP2C9 expressed in baculovirus infected BTI-TN-5B1-4 cells at 10 uM incubated for 30 mins by luciferase assay relative to control; assay type: ADME; procedure, shortened: as §1
[11] = molecular target: T2, Pteridine reductase, putative (Trypanosoma brucei) (UniProt Q581W1); experiment: Inhibition of Trypanosoma brucei PTR1 at 50 uM using H2B as substrate in presence of NADPH by photometric analysis relative to control
T2 sequence (whole entry): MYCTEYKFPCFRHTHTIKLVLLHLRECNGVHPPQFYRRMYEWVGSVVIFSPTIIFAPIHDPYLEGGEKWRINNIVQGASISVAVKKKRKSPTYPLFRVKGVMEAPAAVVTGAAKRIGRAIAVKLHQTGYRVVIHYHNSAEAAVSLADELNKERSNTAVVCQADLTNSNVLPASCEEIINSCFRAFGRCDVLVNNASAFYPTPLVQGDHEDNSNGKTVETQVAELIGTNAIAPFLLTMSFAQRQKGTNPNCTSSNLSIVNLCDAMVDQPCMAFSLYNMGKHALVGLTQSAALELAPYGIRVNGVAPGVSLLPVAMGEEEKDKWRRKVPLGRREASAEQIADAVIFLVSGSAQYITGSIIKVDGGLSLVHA

CYP1A2 = molecular target: T3, CYP1A2 (Homo sapiens, UniProt P05177); experiment: Inhibition of human microsomal CYP1A2 expressed in baculovirus infected BTI-TN-5B1-4 cells at 10 uM incubated for 30 mins by luciferase assay relative to control; assay type: ADME; procedure, shortened: as §1
T3 sequence (P05177 whole entry): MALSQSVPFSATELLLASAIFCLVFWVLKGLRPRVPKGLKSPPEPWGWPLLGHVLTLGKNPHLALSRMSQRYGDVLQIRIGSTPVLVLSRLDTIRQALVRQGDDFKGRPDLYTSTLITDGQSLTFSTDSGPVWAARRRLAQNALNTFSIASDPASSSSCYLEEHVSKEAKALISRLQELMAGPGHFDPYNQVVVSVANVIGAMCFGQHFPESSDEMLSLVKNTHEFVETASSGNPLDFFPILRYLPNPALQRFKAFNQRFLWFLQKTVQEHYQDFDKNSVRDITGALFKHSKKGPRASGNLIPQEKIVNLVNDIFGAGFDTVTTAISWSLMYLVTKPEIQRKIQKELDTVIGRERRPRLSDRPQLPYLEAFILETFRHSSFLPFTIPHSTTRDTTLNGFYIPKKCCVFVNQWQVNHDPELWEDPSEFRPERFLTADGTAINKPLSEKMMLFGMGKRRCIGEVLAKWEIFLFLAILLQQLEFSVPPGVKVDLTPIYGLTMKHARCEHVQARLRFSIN

Chain of CYP2D6 (P10635 whole entry): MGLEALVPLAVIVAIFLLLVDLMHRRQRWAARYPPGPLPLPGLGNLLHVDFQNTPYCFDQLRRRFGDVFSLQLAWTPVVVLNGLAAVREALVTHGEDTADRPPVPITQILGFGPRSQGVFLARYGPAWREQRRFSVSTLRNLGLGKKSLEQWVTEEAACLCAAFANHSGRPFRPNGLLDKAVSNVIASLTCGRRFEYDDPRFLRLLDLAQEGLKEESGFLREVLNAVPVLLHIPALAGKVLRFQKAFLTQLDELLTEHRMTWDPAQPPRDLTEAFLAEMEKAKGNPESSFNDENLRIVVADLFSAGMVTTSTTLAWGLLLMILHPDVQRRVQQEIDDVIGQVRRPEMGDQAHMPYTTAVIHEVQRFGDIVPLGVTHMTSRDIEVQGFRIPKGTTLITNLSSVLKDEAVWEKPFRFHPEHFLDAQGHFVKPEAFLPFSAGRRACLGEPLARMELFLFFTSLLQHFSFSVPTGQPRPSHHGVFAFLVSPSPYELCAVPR
Chain of Aurora kinase B (Q96GD4 whole entry): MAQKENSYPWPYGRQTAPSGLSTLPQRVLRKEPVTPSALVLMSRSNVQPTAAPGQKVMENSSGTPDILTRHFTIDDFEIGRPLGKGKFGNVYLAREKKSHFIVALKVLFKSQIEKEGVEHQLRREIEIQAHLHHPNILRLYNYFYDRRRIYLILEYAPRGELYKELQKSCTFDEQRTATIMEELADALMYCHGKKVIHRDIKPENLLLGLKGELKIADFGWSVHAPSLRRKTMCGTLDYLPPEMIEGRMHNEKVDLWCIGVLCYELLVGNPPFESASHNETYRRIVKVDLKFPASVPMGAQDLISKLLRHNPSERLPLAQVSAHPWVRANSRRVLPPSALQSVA
Chain of CYP2C9 (P11712 whole entry): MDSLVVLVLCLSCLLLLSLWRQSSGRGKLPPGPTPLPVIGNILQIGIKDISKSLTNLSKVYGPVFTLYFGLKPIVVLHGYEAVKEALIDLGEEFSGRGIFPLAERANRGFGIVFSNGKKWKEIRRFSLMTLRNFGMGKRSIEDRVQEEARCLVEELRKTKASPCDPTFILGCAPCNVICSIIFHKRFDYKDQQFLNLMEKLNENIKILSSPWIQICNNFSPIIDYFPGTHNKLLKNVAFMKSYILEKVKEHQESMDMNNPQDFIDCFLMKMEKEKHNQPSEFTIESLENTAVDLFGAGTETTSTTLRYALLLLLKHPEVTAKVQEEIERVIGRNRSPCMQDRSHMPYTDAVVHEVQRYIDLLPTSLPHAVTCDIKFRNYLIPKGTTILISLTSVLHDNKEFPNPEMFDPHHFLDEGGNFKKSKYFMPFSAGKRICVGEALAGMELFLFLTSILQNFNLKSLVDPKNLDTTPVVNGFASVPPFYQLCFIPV
Chain of CYP2C19 (P33261 whole entry): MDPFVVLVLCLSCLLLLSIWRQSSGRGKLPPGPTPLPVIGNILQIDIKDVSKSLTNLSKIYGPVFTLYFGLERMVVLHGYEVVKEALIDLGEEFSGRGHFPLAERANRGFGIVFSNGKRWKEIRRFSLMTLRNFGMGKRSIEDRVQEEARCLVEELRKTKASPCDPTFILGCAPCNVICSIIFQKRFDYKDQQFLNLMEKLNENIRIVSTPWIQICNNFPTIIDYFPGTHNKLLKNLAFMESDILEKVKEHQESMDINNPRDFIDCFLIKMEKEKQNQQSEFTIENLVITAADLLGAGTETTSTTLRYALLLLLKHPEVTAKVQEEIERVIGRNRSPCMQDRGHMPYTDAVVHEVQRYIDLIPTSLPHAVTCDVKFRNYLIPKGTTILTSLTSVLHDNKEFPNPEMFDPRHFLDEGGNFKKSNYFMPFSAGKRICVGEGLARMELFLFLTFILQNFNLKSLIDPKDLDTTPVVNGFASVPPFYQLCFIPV
Chain of hERG (KCNH2) (Q12809 whole entry): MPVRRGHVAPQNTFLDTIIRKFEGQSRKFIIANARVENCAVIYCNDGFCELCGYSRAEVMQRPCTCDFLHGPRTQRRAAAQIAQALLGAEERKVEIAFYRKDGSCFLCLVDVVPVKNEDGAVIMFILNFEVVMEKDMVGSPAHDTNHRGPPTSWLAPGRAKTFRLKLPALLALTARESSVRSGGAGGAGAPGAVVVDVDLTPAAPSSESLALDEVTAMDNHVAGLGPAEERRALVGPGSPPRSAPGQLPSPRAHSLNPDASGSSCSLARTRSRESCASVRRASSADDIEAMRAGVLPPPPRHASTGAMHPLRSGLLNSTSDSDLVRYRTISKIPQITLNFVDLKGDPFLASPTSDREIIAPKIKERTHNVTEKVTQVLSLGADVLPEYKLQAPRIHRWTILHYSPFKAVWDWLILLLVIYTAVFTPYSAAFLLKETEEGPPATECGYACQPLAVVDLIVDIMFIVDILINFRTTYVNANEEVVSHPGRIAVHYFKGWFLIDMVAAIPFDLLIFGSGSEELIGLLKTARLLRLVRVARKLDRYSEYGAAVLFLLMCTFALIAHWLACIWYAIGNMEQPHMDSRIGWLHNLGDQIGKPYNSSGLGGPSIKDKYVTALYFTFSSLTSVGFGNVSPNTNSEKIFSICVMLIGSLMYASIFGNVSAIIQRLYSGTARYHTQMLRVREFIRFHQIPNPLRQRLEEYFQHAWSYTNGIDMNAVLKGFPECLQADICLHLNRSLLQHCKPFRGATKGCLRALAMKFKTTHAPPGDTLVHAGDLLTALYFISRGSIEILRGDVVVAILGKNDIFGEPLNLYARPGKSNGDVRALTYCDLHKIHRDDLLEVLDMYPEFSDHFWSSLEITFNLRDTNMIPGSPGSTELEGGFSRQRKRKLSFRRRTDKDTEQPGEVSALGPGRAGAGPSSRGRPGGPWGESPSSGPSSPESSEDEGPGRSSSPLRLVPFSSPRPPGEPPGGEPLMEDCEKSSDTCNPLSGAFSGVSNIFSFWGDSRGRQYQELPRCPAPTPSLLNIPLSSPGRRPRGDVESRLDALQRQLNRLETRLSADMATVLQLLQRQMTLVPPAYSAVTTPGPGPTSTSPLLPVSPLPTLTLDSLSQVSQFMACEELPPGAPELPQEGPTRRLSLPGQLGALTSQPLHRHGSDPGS
Chain of CYP3A4 (P08684 whole entry): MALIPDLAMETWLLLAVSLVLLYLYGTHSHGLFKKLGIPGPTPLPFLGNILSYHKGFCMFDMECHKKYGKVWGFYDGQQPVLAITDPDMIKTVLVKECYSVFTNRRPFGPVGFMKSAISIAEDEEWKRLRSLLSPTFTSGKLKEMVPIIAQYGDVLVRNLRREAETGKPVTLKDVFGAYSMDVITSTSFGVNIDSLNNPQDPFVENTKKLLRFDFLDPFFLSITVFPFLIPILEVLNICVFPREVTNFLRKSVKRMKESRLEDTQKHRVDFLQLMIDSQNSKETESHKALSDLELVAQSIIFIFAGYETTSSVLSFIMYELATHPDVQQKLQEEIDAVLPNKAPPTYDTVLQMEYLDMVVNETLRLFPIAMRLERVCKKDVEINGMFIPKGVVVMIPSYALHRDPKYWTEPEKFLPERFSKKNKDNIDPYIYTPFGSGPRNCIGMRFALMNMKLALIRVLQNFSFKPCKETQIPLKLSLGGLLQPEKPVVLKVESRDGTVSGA

Structure (SMILES) | inhibition [4] | inhibition at 0.5 h, 10 µM (CYP3A4) | inhibition at 0.5 h, 10 µM (CYP2D6) | inhibition at 0.75 h, 10 µM (Aurora kinase B) | inhibition at 0.5 h, 10 µM (CYP2C19) | inhibition at 0.5 h, 10 µM (CYP2C9) | inhibition [11] | inhibition at 0.5 h, 10 µM (CYP1A2) | Activity (Trypanosoma brucei [1]) | growth inhibition (GI) (Trypanosoma brucei [2]) | cell growth (% of control) at 48 h, 10 µM [3] | inhibition of growth at 50 µM (Leishmania infantum) | cell growth (% of control) at 48 h, 10 µM [5] | viability at 72 h, 50 µM [6] | PF (Trypanosoma brucei [7]) | inhibition at 2 h, 10 µM (hERG (KCNH2)) | cytotoxicity at 6 h, 10 µM [8] | viability at 72 h, 100 µM [9] | Activity (Trypanosoma brucei [10]) | inhibition of growth at 50 µM (Trypanosoma cruzi) | further results
NC(=S)N/N=C/C(O)C(O)C(O)CO (stereo not given) | 4.38% | -27.9% | -54.5% | -7.51% | -35.1% | -19.7% | 1.7% | -13.2% | 0.5% | inactive | 129% | – | 95.7% | 146% | 0.65 | -11.1% | -1.92% | 67.6% | 16.17% | – | growth inhibition (GI) (Trypanosoma cruzi): inactive; growth inhibition (GI) (Leishmania infantum): inactive
NC(=S)N/N=C/c1cccc(-c2ccc3c(c2)OCO3)c1 | 0.33% | 69.7% | 76.9% | -3.81% | 48.4% | 45.3% | 0.16% | 101% | 38.67% | – | 111% | 46.9% | 91.9% | 81.5% | 1.53 | 9.13% | 15.7% | 2.61% | 96.33% | 71.3% | inhibition of growth at 50 µM (Trypanosoma brucei [2]): 61.8%

Further lines, with some results ahead:

inhibition [4] | inhibition at 0.5 h, 10 µM (CYP3A4) | inhibition at 0.5 h, 10 µM (CYP2D6) | inhibition at 0.75 h, 10 µM (Aurora kinase B) | inhibition at 0.5 h, 10 µM (CYP2C19) | inhibition at 0.5 h, 10 µM (CYP2C9) | inhibition [11] | inhibition at 0.5 h, 10 µM (CYP1A2) | Structure (SMILES) | Activity (Trypanosoma brucei [1]) | growth inhibition (GI) (Trypanosoma brucei [2]) | cell growth (% of control) at 48 h, 10 µM [3] | inhibition of growth at 50 µM (Leishmania infantum) | cell growth (% of control) at 48 h, 10 µM [5] | viability at 72 h, 50 µM [6] | PF (Trypanosoma brucei [7]) | inhibition at 2 h, 10 µM (hERG (KCNH2)) | cytotoxicity at 6 h, 10 µM [8] | viability at 72 h, 100 µM [9] | Activity (Trypanosoma brucei [10]) | inhibition of growth at 50 µM (Trypanosoma cruzi) | further results
3.6% | -13.1% | -6.6% | -10.5% | -39.5% | 3.06% | 7.43% | -1.56% | NC(=S)N/N=C/c1ccc(N)cc1 | 4.33% | inactive | 125% | 38.6% | 121% | 125% | 2.58 | 3.02% | -7.54% | 74.4% | 73.67% | – | growth inhibition (GI) (Trypanosoma cruzi): inactive
1.75% | -8.16% | 8.57% | -5.27% | -20.7% | 4.24% | inactive | 38.3% | Cc1ccsc1/C=N/NC(N)=S | 8.33% | – | 91.9% | 8.28% | 85.4% | 95.8% | 1.05 | -5.98% | 2.15% | 76% | 34.17% | 24.9% | inhibition of growth at 50 µM (Trypanosoma brucei [2]): 17.3%
2.62% | -4.06% | -13.1% | -14.2% | -20.7% | 7.46% | 10.2% | 11.5% | C/C(=N\NC(N)=S)c1ccc(N)cc1 | 4.67% | inactive | 141% | 9.54% | 83.1% | 113% | 2.6 | 6.38% | -5.04% | 95.2% | 75.17% | 51.8% | –
